TRPC6 inh = mouse TRPC6 channel inhibitors, primary screen, cell-based, HEK293, membrane potential dye. Short transient receptor potential channel 6 (Mus musculus), Q61143. ACh-evoked depolarization; stronger effect = lower value. B-score at 10 µM. 1.1% of 310,000 active;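 active means B-score under library mean minus 3 SD, initial fluorescence not abnormally high, positive integrated signal ratio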;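 further: B-score derived from integrated fluorescence ratio over the kinetic read; more negative B-score means stronger inhibition of depolarization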
TRPC4 agonist = activators of mouse TRPC4 channel, primary screen, Fluo4 calcium, HEK293 TRPC4beta/mu-opioid cells; Fluo4 calcium fluorescence; stronger effect = higher value; B-score at 10 µM; Short transient receptor potential channel 4 (Mus musculus), Q9QUQ5; 0.49% of 310,000 active;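 active means B-score above 5 SD of library B-scores, and initial fluorescence ratio not above library mean plus 5 SD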;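 further: positive B-score marks a calcium rise read as TRPC4 activation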
Target sequence (Q9QUQ5 whole entry, looked up): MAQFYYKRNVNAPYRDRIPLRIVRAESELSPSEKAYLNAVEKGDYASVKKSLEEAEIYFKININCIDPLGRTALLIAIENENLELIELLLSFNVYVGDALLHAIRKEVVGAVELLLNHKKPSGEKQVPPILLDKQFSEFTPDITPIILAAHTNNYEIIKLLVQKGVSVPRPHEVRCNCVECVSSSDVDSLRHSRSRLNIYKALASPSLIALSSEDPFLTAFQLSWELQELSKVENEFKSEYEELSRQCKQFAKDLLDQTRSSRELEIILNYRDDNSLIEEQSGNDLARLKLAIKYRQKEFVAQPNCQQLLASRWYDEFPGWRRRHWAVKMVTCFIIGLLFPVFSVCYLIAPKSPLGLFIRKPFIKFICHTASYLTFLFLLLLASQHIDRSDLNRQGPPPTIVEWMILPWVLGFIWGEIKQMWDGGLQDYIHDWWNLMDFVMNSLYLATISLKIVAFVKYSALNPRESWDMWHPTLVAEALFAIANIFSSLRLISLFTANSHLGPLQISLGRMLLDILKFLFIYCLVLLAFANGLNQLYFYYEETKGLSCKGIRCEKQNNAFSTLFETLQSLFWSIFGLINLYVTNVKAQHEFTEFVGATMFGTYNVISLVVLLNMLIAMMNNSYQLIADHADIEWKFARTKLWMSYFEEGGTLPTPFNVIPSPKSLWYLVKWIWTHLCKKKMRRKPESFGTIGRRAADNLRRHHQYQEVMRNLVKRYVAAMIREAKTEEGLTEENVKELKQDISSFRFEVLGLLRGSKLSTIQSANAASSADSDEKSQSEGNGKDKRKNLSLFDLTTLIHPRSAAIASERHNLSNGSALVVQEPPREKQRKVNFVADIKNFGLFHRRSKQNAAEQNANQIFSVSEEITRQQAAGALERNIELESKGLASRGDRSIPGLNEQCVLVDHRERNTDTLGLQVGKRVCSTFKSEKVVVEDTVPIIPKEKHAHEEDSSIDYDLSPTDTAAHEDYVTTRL
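system = HEK293 cells stably co-expressing mouse TRPC4beta and mu-opioid receptor | schedule = Fluo4 dye loading 45 min at room temperature, 110 s recording | measure = B-scored integrated calcium fluorescence ratio | signal = Fluo4 calcium-sensitive dye fluorescence, kinetic, 1 Hz baseline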
TRPC4 PAM = positive allosteric modulators of TRPC4, primary screen, cell-based, mouse TRPC4beta, HEK293 mu-opioid, Fluo-4 calcium | Short transient receptor potential channel 4 (Mus musculus), Q9QUQ5 | DAMGO EC20, Fluo-4 Ca2+ flux; stronger effect = higher value | B-score at 10 µM | 0.42% of 310,000 active | AID 2227, 2009;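 active means B-score of calcium response area above 5 SD of library B-scores, with initial fluorescence ratio within 5 SD of library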
TRPC4 inh = inhibitors of mouse TRPC4 channel, primary screen, Fluo4 calcium, HEK293 TRPC4beta/mu-opioid cells. Short transient receptor potential channel 4 (Mus musculus), Q9QUQ5. DAMGO-evoked Fluo4 calcium flux; stronger effect = lower value. B-score at 10 µM. 0.39% of 300,000 active. AID 2247, 2010;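 active means B-score over 3 SD under the library average, no early fluorescence shift, positive overall ratio signal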
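Assay system: HEK293 cells with stable TRPC4beta plus mu-opioid receptor expression. Dosing: single dose. Measured by: Fluo4 Ca2+ flux fluorescence. Also added: DAMGO in two steps, submaximal then maximal. Read-out: B score from integrated Fluo4 fluorescence ratio.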
TRPC6 activator = mouse TRPC6 channel activators, primary screen, cell-based, HEK293, membrane potential dye; HEK293-TRPC6 membrane potential dye fluorescence; stronger effect = higher value; AID 2550, 2010; B-score at 10 µM; 0.13% of 310,000 active; Short transient receptor potential channel 6 (Mus musculus), Q61143;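 active means B-score of the integrated fluorescence ratio above library mean plus 3 SD, and starting fluorescence ratio within library mean plus 5 SD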;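 further: higher score means more depolarization so channel activation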
A number is an active result; i = inactive. Rows were chosen to be rich in hits. Some 2.3% of all compounds tested hit in one or more screens of this group.

SMILES	TRPC6 inh	TRPC4 agonist	TRPC4 PAM	TRPC4 inh	TRPC6 activator
N=c1c(C(=O)NCc2ccco2)cc2c(=O)n3ccccc3nc2n1CC1CCCO1 (stereo unspecified)	i	i	i	i	i
CCCCC(C(=O)NC(=O)NCc1ccccc1)N1C(=O)c2ccccc2C1=O (stereo unspecified)	i	i	i	-6	i
CCOC(=O)C1(Cc2cccc(OC)c2)CCN(Cc2cccc(O)c2)CC1	i	i	i	-8	i
CCCCc1c(O)nc(SCC(=O)Nc2cccc3ccccc23)n(-c2ccccc2OC)c1=O	i	i	i	-5	i
Cc1cc(C)nc(Nc2nc(=O)c3ccccc3s2)n1	i	i	55	i	i
CC(=O)Nc1cccc(C(=O)NCC2(N3CCCCC3)CCCCC2)c1	i	i	i	-6	i
CC(C)Oc1ccc(C(=O)NC2CCCCC2)cc1	i	i	i	i	i
O=[N+]([O-])c1ccc(-c2nn(-c3ccccc3)cc2/C=N/n2c(-c3ccncc3)n[nH]c2=S)cc1	i	i	i	i	i
Cc1ccc2nc(C)c(Cl)c(=O)n2c1	i	i	i	i	i
CC1CC(C)CN(CCCNC(=O)C2CCN(S(=O)(=O)N3CCCCC3)CC2)C1 (stereo unspecified)	i	59	i	i	i
Cc1ccc(CN2CCC(n3nccc3NC(=O)CCOc3ccccc3)CC2)cc1C	i	i	i	-6	i
COc1ccc2c(c1)c1ncn(CCN3CCCCC3)c(=O)c1n2C	i	i	i	i	i
O=C(Cn1ncc2c([nH]c3ccccc32)c1=O)Nc1ccc(CN2CCCCC2)cc1	i	i	i	i	i
Cc1cc(S(=O)(=O)NC2CCN(Cc3ccccc3)CC2)c(C)cc1Cl	i	i	20	i	i
Cc1cccc2c1-c1sc(C(=O)NCCCN3CCCC(C)C3)cc1CO2 (stereo unspecified)	i	48	i	i	i
c1ccn2cc(C34CC5CC(CC(C5)C3)C4)nc2c1	i	i	i	-7	i
COc1ccc(CCNC(=O)C2CCN(C(=O)c3ccc(C(C)(C)C)cc3)CC2)cc1	i	i	17	i	i
COc1cc(C2N(c3ccc(Cl)c(Cl)c3)C(=O)C3CCCN32)cc(OC)c1OC (stereo unspecified)	i	81	i	i	i
O=C(Nc1ccc(F)cc1F)c1ccco1	i	70	i	i	i
CNCC(C)COc1ccccc1OCc1ccccc1 (stereo unspecified)	i	i	i	-6	i
Cc1c(NC(=O)COC(=O)CCc2c[nH]c3ccccc23)c(=O)n(-c2ccccc2)n1C	i	i	i	i	i
CCc1cc2c(SCC(=O)N(C)C3CCS(=O)(=O)C3)ncnc2s1 (stereo unspecified)	i	i	28	i	i
CC(C)N(C(C)C)S(=O)(=O)c1ccc(NC(=O)c2cnccn2)cc1	i	i	i	i	i
CN(C)CCCOC(=O)c1ccc(Cl)cc1Cl	i	i	27	i	i
COc1ccc(/C=N/n2c(COc3ccccc3)n[nH]c2=S)cc1OC	i	i	i	i	i
SMILES	TRPC6 inh	TRPC4 agonist	TRPC4 PAM	TRPC4 inh	TRPC6 activator
Oc1ccc(C(c2nnnn2CCc2ccccc2)N2CCN(c3nc4ccccc4s3)CC2)cc1 (stereo unspecified)	i	77	i	i	i
CN(CCNS(=O)(=O)c1ccc2c(c1)oc(=O)n2C)Cc1ccccc1	i	i	19	i	i
COC(=O)c1ccc(N2CCN(C)CC2)c(NC(=O)COc2ccccc2)c1	i	120	i	i	i
COC(=O)[C@H]1[C@H](c2ccccc2)[C@H](C(=O)OC)O[C@H]1c1ccccc1	i	i	i	i	i
COC(=O)/C=C1/SC(=NC(=O)c2ccccc2)NC1=O	i	i	i	i	i
COc1ccc(C(CNC(=O)CN2C(=O)NC3(CCCC3)C2=O)N(C)C)cc1 (stereo unspecified)	i	134	i	i	i
COc1ccc(CN2CCCC(C(=O)c3cccc(C(F)(F)F)c3)C2)cc1O (stereo unspecified)	i	62	i	-8	i
CCN(CC)S(=O)(=O)c1ccc(NC(=O)CCC2CCCCC2)cc1	i	i	i	i	i
Clc1ccccc1CSc1nc2ccncc2[nH]1	i	i	i	-6	i
CN1C2C=C(N(CCc3ccccc3)C(=O)c3ccc(Cl)cc3)CC1CC2 (stereo unspecified)	i	99	i	i	i
COc1ccc(C(CCNCc2ccc(N(C)C)cc2)c2ccccc2)cc1 (stereo unspecified)	i	104	i	i	i
CN1CCN(c2nc3ccccn3c(=O)c2/C=C(\C#N)S(=O)(=O)c2ccc(Cl)cc2)CC1	i	i	i	i	i
COc1ccccc1N1CCN(C(=O)c2ccc(CN3CCOCC3)cc2)CC1	i	i	i	i	i
Cc1cccc(CN(C)CCc2ccccn2)c1	i	i	i	i	i
CC1CCCCN1CCCNC(=O)c1nn(C)c2c1CSc1ccccc1-2 (stereo unspecified)	i	i	i	-7	i
Cc1ccn2c(-c3csc(NCc4ccco4)n3)c(C)nc2c1	i	i	i	-6	i
Cc1ccccc1NS(=O)(=O)c1ccc(C(=O)N2CCCC(C(F)(F)F)C2)cc1 (stereo unspecified)	i	i	i	i	i
COc1ccc(/C=C/C(=O)O)cc1S(=O)(=O)N1CCC(C)CC1	i	i	i	i	i
CCOc1cc(CNC2CCCC2)cc(Cl)c1OCc1ccccc1	i	i	i	-6	i
CCc1ncc(CN2CCC(C(=O)Nc3cccc(-c4cscn4)c3)CC2)cn1	i	i	i	i	i
Clc1cc(Cl)cc(C2=NC(Cc3ccccc3)CO2)c1 (stereo unspecified)	i	132	i	i	i
COc1ccc2c(c1OC)C(=O)N1N=C(c3ccc(Cl)cc3)CC21 (stereo unspecified)	i	i	i	i	i
CCn1c(NCc2c[nH]c3ccccc23)nc2ccccc21	i	i	i	-8	i
CCN(CC)Cc1ccc(OC)c(Cl)c1	i	i	i	i	i
COc1ccc(/C=C2\SC(=S)N(C(Cc3ccccc3)C(=O)O)C2=O)cc1 (stereo unspecified)	i	i	i	-8	i
CCCn1c(=O)c2ccccc2n2c(SC(C)C(N)=O)nnc12 (stereo unspecified)	i	i	i	i	i
COc1ccc(Cl)cc1NC(=O)CN(C)CC(=O)NC(C)c1ccccc1 (stereo unspecified)	i	i	i	i	i
O=C(c1ccc2c3c(cccc13)CC2)C1CCCN(Cc2cccnc2)C1 (stereo unspecified)	i	81	i	i	i
Cc1nnc(C)n1/N=C/C=C/c1ccccc1	i	i	i	i	i
COc1cc(/C=N/Nc2ccccn2)ccc1O	i	i	i	i	i
